From PubChem BioAssay
SKKanGAS inh = S. pyogenes SKKanGAS growth inhibitors in kanamycin, primary screen, streptokinase expression inhibitor project, SKKanGAS strain, BacTiter-Glo luminescence. 6 h. inhibition, % at 7.5 µM. hit rate 1.3% among 300,000. AID 1662, 2009;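 active = mean replicate score, as percent of positive control median, at least 50; inconclusive = mean below 50 but one replicate at or above 50; inactive = mean and every replicate below 50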;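 also: strain carries kanamycin resistance gene driven by streptokinase promoter and grows in 40 µg/ml kanamycin; loss of luminescence reflects streptokinase promoter inhibition or plain growth inhibition; 0% = median of DMSO wells and 100% = positive control at its reference dose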
Lmaj promast = Leishmania major promastigote growth inhibition, primary screen; Leishmania major promastigotes, resazurin fluorescence viability; inhibition, % at 10 µM; hit rate 9% among 200,000; AID 1063, 2008; in the data active = inhibition above about 50%;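 also: promastigotes grown with compound for 44 hours at 28 °C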
CSC inhib = cancer stem cell viability inhibitors, primary screen, luminescence; hit rate 1.1% among 300,000; cancer stem cell-like cells viability; inhibition, % at 7.5 µM; in the data active = inhibition above about 75%; inconclusive = no clear call, values can overlap the other calls; tested in HMLE shEcad cells
Mdm2 MdmX PPI = inhibitors of human Mdm2-MdmX association, primary screen, cell-based, luminescence, split luciferase, SaOS-2, uHTS. Protein Mdm4 (Homo sapiens) + E3 ubiquitin-protein ligase Mdm2 (Homo sapiens), …. AID 485346, 2010. SaOS-2 split-luciferase Mdm2/MdmX complementation. inhibition, % at 8 µM. hit rate 3% among 330,000;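 active = inhibition of at least 50% at 8 µM in the primary screen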
Target sequence (O15151 whole entry, looked up): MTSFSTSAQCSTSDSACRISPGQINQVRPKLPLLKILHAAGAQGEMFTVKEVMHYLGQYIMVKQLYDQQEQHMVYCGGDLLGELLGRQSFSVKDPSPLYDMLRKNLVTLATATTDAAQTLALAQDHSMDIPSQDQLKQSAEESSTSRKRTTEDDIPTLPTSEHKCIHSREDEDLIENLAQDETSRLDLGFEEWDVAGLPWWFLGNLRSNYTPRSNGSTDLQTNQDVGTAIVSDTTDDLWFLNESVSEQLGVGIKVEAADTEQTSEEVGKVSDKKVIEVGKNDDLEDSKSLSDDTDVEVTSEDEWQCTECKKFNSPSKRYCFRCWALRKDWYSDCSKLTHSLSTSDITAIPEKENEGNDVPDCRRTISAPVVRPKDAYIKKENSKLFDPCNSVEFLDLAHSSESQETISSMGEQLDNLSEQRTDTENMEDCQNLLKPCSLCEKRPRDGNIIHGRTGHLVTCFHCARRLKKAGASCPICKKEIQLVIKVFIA
Target sequence (Q00987 whole entry, looked up): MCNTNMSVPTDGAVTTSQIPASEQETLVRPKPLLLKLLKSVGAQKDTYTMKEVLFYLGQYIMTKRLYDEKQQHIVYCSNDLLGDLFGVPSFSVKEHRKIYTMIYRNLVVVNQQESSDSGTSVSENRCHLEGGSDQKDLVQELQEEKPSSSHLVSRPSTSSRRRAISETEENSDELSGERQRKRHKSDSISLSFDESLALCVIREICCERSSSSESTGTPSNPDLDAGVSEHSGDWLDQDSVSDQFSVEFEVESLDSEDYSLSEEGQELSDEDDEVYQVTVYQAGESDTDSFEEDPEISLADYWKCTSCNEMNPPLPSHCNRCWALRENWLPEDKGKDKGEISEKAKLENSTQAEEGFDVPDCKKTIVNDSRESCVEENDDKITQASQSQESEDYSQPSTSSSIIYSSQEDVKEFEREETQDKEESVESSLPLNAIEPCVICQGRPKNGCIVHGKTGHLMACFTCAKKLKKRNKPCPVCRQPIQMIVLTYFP
T cruzi inh = inhibitors of intracellular T. cruzi growth, primary screen, luminescence, NIH3T3 host cells. T. cruzi beta-gal in NIH3T3, 90 h. inhibition, % (no concentration beside the values). hit rate 1.4% among 300,000. AID 1885, 2009;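 active = mean inhibition across valid replicates above about 55%, limit read from the data; inconclusive = mean below that limit but half or more replicates reach it; inactive = mean below it, under half of replicates reach it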;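 also: signal also drops with host cell toxicity which is not excluded here; 0% = plate median of DMSO wells and 100% = zero luminescence signal; higher percent means less beta-gal luminescence so fewer parasites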
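Test system: β-gal T. cruzi (Tulahuen C4) inside NIH/3T3 cells / Quantity: 5,000 cells/well / Measured by: luminescence from GalScreen with 0.05% NP40, read after 60 min / Medium: DMEM plus 2% FBS / Measure: parasite load inhibition, % / Reagent: Tulahuen C4 trypomastigotes, 5000/well / Schedule: co-culture of at least 90 h after 3 h attachment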
Beta apoptosis = inhibitors of cytokine-induced beta cell apoptosis, primary screen, luminescence; INS-1E cytokine-induced death, ATP luminescence, 48 h; percent of positive-control rescue, neutral wells zero; protection from apoptosis, % (concentration not given with the values); hit rate 0.8% among 300,000; AID 435005, 2010;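 active = Every replicate reaches about 75%, or at least half do and their mean reaches it too, limit read from the data; inconclusive = At least half of replicates reach the limit but their mean does not; inactive = Under half of replicates reach the limit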;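 also: 0% = cytokine-treated negative control wells and 100% = positive control rescue; higher means more ATP so stronger rescue from cytokine killing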
Mdm2 MdmX conf = Mdm2-MdmX complex disruptors, retested hits, confirmation, luminescence, single concentration. hit rate 55% among 10,000. inhibition, % at 8 µM. shares compounds with Mdm2 MdmX PPI. Mdm2-MdmX binding, luminescent assay; in the data active = inhibition above about 40%
FLuc counter = full-length luciferase signal inhibition, confirmation, counter-screen for Mdm2/MdmX interaction inhibitor project, cell-based, single concentration, SaOS-2; shares compounds with Mdm2 MdmX PPI; SaOS-2 full-length luciferase counterscreen, luminescence; inhibition, % at 8 µM; hit rate 77% among 6,200; AID 504607, 2011;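 active = mean inhibition at 8 µM reaching about 37%, which flags the compound as non-specific, limit read from the data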;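 also: p53-null SaOS-2 cells with luciferase driven by a doxycycline-inducible promoter; compound on cells about two nights before reading with doxycycline added after day one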
* hit, by the source's call; ? = inconclusive; · = not tested or not shown. Rows were chosen to be rich in hits. Some 9.4% of all compounds tested hit in one or more screens of this group.

SMILES	SKKanGAS inh	Lmaj promast	CSC inhib	Mdm2 MdmX PPI	T cruzi inh	Beta apoptosis	Mdm2 MdmX conf	others
Cc1ccc(C(=O)O/N=C(\N)c2ccc(Br)cc2)cc1C	-10	20	0	99*	13	-2	83*	FLuc counter=116*
Cc1ccc(NC(=O)COC(=O)CC2CC3CCC2C3)cc1S(=O)(=O)N1CCOCC1 (centres undefined)	·	·	·	0	·	-1	·
Cn1cc([N+](=O)[O-])c(C(=O)Nc2nccs2)n1	-11	10	27	57*	-31	1	17
O=[N+]([O-])c1cc(-c2ncccn2)c([N+](=O)[O-])s1	1	5	?	93*	40	-5	42*	FLuc counter=12
CC(C)(C)C(=O)N1CCN(c2ccnc3cc(Cl)ccc23)CC1	-17	·	9	15	20	-4	·
CC(=O)Nc1ccc(Nc2cc(C(C)C)nc3c(-c4ccccc4)c(C)nn23)cc1	88*	·	84*	55*	68*	·	43*	FLuc counter=54*
Cn1nnnc1Sc1ncnc2scc(-c3ccc(F)cc3)c12	-2	91*	35	100*	-35	-18	91*	FLuc counter=54*
C[C@]12c3[nH]c4ccc(Cl)cc4c3CCN1C(=O)[C@@H](CC(=O)NCC13CC4CC(CC(C4)C1)C3)C[C@@H]2C(=O)N1CCOCC1	·	·	·	66*	·	·	22
Cc1cc(C)c(S(=O)(=O)NCc2csc(C)n2)c(C)c1	-4	·	2	1	-6	0	·
Cc1ccc(NC(=O)Nc2nnc(-c3ccncc3)s2)cc1C	24	36	36	94*	35	·	56*	FLuc counter=23
COC(=O)c1c(C)[nH]c(C(=O)OCC(=O)c2ccc(C)s2)c1C	·	·	17	-30	·	-1	·
COc1cccc(C(=O)OC2CCCN(C)C2)c1 (centres undefined)	3	0	12	3	-16	-3	·
COc1ccc2c(c1)Sc1ccccc1N2CCN(C)C	-17	23	3	29	13	-5	·
COc1cc(C(=O)Nc2ccc(S(=O)(=O)Nc3cc(C)on3)cc2)cc(OC)c1OC	2	-2	-16	13	-9	-5	·
Cc1ccccc1NC(=O)c1cccc(NC(=O)c2ccco2)c1	11	·	6	10	1	·	·
O=C(O)c1ccc(N=c2oc3cc(O)ccc3cc2C(=O)NCc2ccccc2)cc1	43	0	14	21	8	-4	·
Cn1nnnc1SCc1nc2scc(-c3ccc(Cl)cc3)c2c(=O)[nH]1	8	·	·	20	8	13	·
COc1cccc(CNc2cc(CSc3ccc(Cl)cc3)nc(C)n2)c1	2	30	9	8	-7	-8	·
COc1ccc2cc(CN(CC3CCCO3)C(=O)Nc3ccccc3OC)c(=O)[nH]c2c1 (centres undefined)	25	16	47	59*	11	11	53*	FLuc counter=63*
CC(=O)Nc1sc(C)c(C)c1C(=O)OCCOc1ccccc1	-2	·	14	-62	-5	1	·
COc1ccc(-c2cc3c(=O)n(CC(=O)NCc4ccc(Cl)cc4)ncn3n2)cc1	-1	·	3	64*	-28	14	6
C=CCn1ccc(=NC=C(C#N)C#N)c2ccccc21	-3	·	5	-4	-1	-2	·
Cn1c(=O)c2c(SCC(=O)Nc3ccccc3F)nc(C3CC3)nc2n(C)c1=O	25	·	-8	79*	-14	-2	17
CCN(CC)CCN(C(=O)C1=COCCO1)c1nc2cc(C)cc(C)c2s1	?	·	18	27	49	7	·
